Assay outcomes: PubChem, The Scripps Research Institute Molecular Screening Center
GPR7 antagonist: human neuropeptides B/W receptor 1 antagonism; inhibition, % at 4.4 µM; 1.1% of 290,000 active; GPR7-expressing cells, fluorescence antagonist assay; in the data active means inhibition above about 16%, passing the limit was not always enough;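 further: cells stimulated with the agonist NPW; 0% = agonist with vehicle and 100% = vehicle without agonist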
Target sequence (P48145 whole entry, looked up): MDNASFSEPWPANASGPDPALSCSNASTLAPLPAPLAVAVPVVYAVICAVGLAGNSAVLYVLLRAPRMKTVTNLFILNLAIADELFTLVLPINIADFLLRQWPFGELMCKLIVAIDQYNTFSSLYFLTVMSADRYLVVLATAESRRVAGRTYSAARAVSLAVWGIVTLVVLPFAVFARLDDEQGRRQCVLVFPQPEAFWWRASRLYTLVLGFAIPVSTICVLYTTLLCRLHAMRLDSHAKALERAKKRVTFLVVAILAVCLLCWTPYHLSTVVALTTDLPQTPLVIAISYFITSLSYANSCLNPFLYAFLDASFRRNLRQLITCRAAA
CHO parental Ca: counter-screen for OX1R antagonists: effect in parental CHO cells; AID 463079; parental CHO-K1, ATP-induced calcium, Fluo-8 fluorescence; 0.63% of 330,000 active; inhibition, % at 5.6 µM;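 active means inhibition above that plate's mean sample inhibition plus 3 SD, cut at about 26% in these data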;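 further: 0% = ATP-challenged DMSO wells and 100% = DMSO wells without ATP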
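material = parental CHO cells | also added = ATP as calcium-mobilizing challenge | dosing = single point at 5.6 µM | detection = intracellular calcium via Fluo-8 no-wash fluorescent dye | read-out = % inhibition | benchmarks = low control ATP plus DMSO, high control DMSO only | repeats = one well per compound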
OX1R antag-1: blocks the human orexin 1 receptor; OX1R-expressing cells, FRET antagonist read-out; inhibition, % at 6.6 µM; 1.8% of 330,000 active; AID 485270; in the data active means inhibition mostly above about 38%, no sharp cut-off; inactive means mostly below about 40%;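 further: 0% = agonist challenge alone and 100% = reference antagonist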
TAAR1 antag: human TAAR1 antagonism; CHO RD-HGA16 TAAR1, Fluo-8 calcium fluorescence, antagonist; inhibition, % at 3 µM; 1.5% of 360,000 active;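 active means inhibition above a per-plate cutoff, the mean inhibition of test compounds on that plate plus 3 SD, cut at about 49% in these data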;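 further: 0% = DMSO plus EC80 beta-PEA response and 100% = DMSO alone without agonist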
Target sequence (Q96RJ0 whole entry, looked up): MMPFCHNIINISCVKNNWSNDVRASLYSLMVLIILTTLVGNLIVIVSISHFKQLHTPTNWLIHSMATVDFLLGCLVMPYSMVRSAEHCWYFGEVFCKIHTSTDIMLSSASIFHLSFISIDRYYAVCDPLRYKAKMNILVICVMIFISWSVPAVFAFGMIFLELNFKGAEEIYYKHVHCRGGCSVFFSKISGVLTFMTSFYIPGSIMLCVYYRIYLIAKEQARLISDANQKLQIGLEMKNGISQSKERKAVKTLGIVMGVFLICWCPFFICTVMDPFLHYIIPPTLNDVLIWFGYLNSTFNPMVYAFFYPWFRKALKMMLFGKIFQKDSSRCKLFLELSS
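Assay system: RD-HGA16 CHO cells with stable hTAAR1 and Gα16 / Reagent: EC80 β-phenethylamine stimulus / Doses: 3 µM, single point / Timing: dye loading 75 min at 37 °C, then 30 min room temperature / Measured by: Fluo-8 intracellular calcium dye fluorescence, real-time kinetic reads / Controls: vehicle wells and EC80 agonist wells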
OX1R antag-2: blocks the human orexin 1 receptor; O43613; CHO/OX1R cells, Fluo-8 calcium fluorescence, orexin A; inhibition, % at 5 µM; 0.43% of 330,000 active; AID 434989;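 active means inhibition above its plate's threshold, mean inhibition of all tested compounds on the plate plus 3 SD, cut at about 37% in these data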;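 further: 0% = orexin A challenge wells and 100% = SB-334867-A antagonist wells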
TAAR1 agonist: human TAAR1 agonism; Q96RJ0; 0.99% of 360,000 active; activation, % at 3 µM; CHO RD-HGA16 TAAR1, Fluo-8 calcium fluorescence; vehicle wells 0%, saturating PEA agonist 100%;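 active means activation above the mean activation of all test compounds in the run plus 3 SD, cut at about 38% in these data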
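Assay system – CHO-derived RD-HGA16 cells with stable Gα16 and human TAAR1 · Compound dosing – one-point dosing at 3 µM (nominal) · Incubation – 17-24 h seeding, 75 min 37 °C dye, 30 min RT · Measured by – kinetic Fluo-8 calcium fluorescence · Control set – DMSO vehicle as 0%, PEA at EC100 as 100% · Repeats – single well for each compound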
Active calls of the source: *; . = no result shown. Most compounds without a hit are left out; they make up all but 4.6% or so of the library.

SMILES | GPR7 antagonist | CHO parental Ca | OX1R antag-1 | TAAR1 antag | OX1R antag-2 | TAAR1 agonist
CCn1nc(C(=O)N2CCN(Cc3nc4ccccc4s3)CC2)c2ccccc2c1=O | . | -9 | 12 | 57* | -20 | 33
c1ccc(CCN2CCN(c3ncnc4c3cnn4-c3ccccc3)CC2)cc1 | -14 | -16 | 12 | 32 | -21 | 41*
Cc1ccc(-n2nnnc2C(Cl)(Cl)c2nnnn2-c2ccc(C)cc2)cc1 | -6 | 48* | 19 | 26 | 55* | 33
Cc1ccc(NC(=O)c2cc(N3C(=O)C=CC3=O)ccc2N2CCOCC2)cc1Cl | -5 | 6 | 5 | 51* | 25 | 30
C/C(=N\NC(=O)C(=O)N/N=C(\C)c1cccc(O)c1)c1cccc(O)c1 | -8 | -10 | 58* | -5 | -8 | 0
COc1cccc(/C=N/NC(=O)c2ccc3nc[nH]c3c2)c1O | -1 | -5 | 21 | -10 | 4 | -1
COc1ccc(C(=O)NNC(=S)NC(=O)c2ccc(F)cc2)cc1Br | . | 29 | 4 | 6 | 48* | 51*
COC(=O)c1sc(NC(=O)c2cc(-c3ccccc3)nc3ccccc23)c(C#N)c1C | -1 | -8 | 72* | 35 | 14 | 11
O=C(Cn1cnc2ccccc21)OCC(=O)N1CCCc2ccccc21 | -3 | 1 | 12 | 11 | -26 | 8
C/C(=N\NC(=O)c1nn(C)cc1Br)c1ccc(NC(=O)c2ccncc2)cc1 | -8 | -6 | -1 | 11 | 3 | 2
CC(C)Cn1c(N)c(C(=O)COC(=O)c2c(F)cccc2F)c(=O)n(C)c1=O | 3 | 3 | 20 | 13 | 6 | 39*
COc1ccc(Oc2coc3cc(OC(=O)N4CCOCC4)ccc3c2=O)cc1 | -1 | -10 | 24 | 2 | -20 | 8
CC1CCCCN1C(=O)CCS(=O)(=O)c1cccc2nonc12 (stereo unspecified) | -4 | 14 | 71* | -31 | -1 | 0
CCOc1ccc(N(C)S(=O)(=O)c2cc(-c3cc(C)no3)ccc2OC)cc1 | -6 | -12 | 12 | 15 | -19 | 1
CCN(CC)S(=O)(=O)c1ccc(=O)[nH]c1 | 2 | -1 | 12 | -15 | 5 | 4
NS(=O)(=O)c1ccc(N/N=C/c2ccccn2)c([N+](=O)[O-])c1 | -11 | -3 | 46* | 10 | -12 | 0
O=C(NCc1cc(C(F)(F)F)ccc1Cl)c1cccc2c1C(=O)c1ccc(N3CCC(N4CCCCC4)CC3)cc1S2(=O)=O | . | . | . | 59* | . | 16
Cc1onc(-c2c(Cl)cccc2Cl)c1/C(N)=N/OC(=O)C(C)(C)C | -26 | -18 | 3 | 1 | -16 | 11
CCOC(=O)Cc1csc(SCC(=O)Nc2cc(Cl)ccc2Oc2ccccc2)n1 | 6 | 62* | 54 | 88* | 61* | 17
O=C(N/N=C/C(Cl)=C/c1ccc([N+](=O)[O-])cc1)C(=O)Nc1cccc(C(=O)O)c1 | -5 | 3 | 66* | -32 | -17 | 2
CC(C)Nc1ncnc2c1cnn2Cc1ccc(Cl)cc1 | 4 | -9 | 7 | 7 | -24 | 5
O=C(Nc1ccccc1O)C(c1ccccc1)c1ccccc1 | 19 | 67* | 14 | 35 | 23 | 5
CCOC(=O)c1cnc2sc3c(n2c1=O)CCCC3 | 23 | 43* | 58 | 2 | 35 | -1
COC(=O)c1cccc(NC(=O)CCSc2ccc(Cl)cc2)c1C | -1 | 28 | 13 | 91* | 2 | 77*
COc1cc(C(=S)N2CCOCC2)ccc1OC(=O)c1ccccc1[N+](=O)[O-] | -17 | -9 | 61* | 22 | 9 | 13
SMILES | GPR7 antagonist | CHO parental Ca | OX1R antag-1 | TAAR1 antag | OX1R antag-2 | TAAR1 agonist
Cc1ccc(-n2ncc3c(=O)[nH]c(SCC(=O)NCC4CCCO4)nc32)cc1 (stereo unspecified) | . | 10 | 0 | 5 | 0 | 5
C=CCN(CC=C)S(=O)(=O)c1ccc(NC(=O)COc2ccccc2OC)cc1 | 7 | 38* | 20 | 36 | 6 | 8
Nc1nc(/C=C/c2ccc(F)cc2)nc(-c2ccccc2O)n1 | -4 | -20 | 32 | 27 | -19 | -1
O=C(Nc1cnn(Cc2ccc(F)cc2)c1)c1cnccn1 | 17* | -15 | 0 | -34 | -21 | 0
COc1cccc(/C=C(/C(=O)OCC(=O)NC2CCCC(C)C2C)c2ccccc2)c1 (stereo unspecified) | -12 | 65* | 7 | 40 | -9 | 1
N#Cc1ccccc1C[C@H](N)C(=O)NC[C@H]1O[C@@H](n2ccc(N)nc2=O)[C@H](O)[C@@H]1O | . | . | . | 0 | . | 1
CC1=C(C(=O)Nc2ccc(C(=O)NCCCN3CCCCC3C)cc2)SCCO1 (stereo unspecified) | . | . | . | 2 | . | 2
Cc1ccccc1NS(=O)(=O)c1ccc(C(=O)N2CCCC2)cc1 | . | -12 | 18 | -2 | -15 | 3
N=c1c2c(ncn1Cc1ccco1)Oc1ccc3ccccc3c1C2c1ccccc1 (stereo unspecified) | -7 | -14 | 24 | -28 | -31 | -3
COc1ccc(-c2c[n+](CC(=O)OC3CC(C)CCC3C(C)C)c3n2CCC3)cc1 (stereo unspecified) | 42* | 7 | 4 | 1 | -11 | 3
C=CCn1c(SCC(=O)c2cccs2)nc2sc(CC)cc2c1=O | -7 | 56* | 34 | 37 | 51* | 13
Cc1ccc(N(CCC#N)C(=O)COC(=O)C2CCN(S(=O)(=O)c3ccc(C)c(C)c3)CC2)cc1 | . | -16 | 12 | -28 | -21 | 8
COc1ccc(CNC(=O)c2c(C)oc3c2C(=O)c2ccccc2C3=O)cc1 | -1 | 8 | 30 | 2 | 5 | 4
O=C(CSc1nc2ccccc2o1)Nc1nc(-c2ccccc2)c(-c2ccccc2)s1 | 4 | -4 | 26 | -10 | -24 | 2
COc1ccccc1-n1c(C)c(C(C)=O)c2cc(O)ccc21 | -18 | -12 | 4 | 4 | -20 | 6
CCCCC[C@@H](C)N1C[C@@H](COCc2ccccc2)Oc2cc(N3CCC[C@H]3C(N)=O)ccc2S1(=O)=O | . | . | . | -38 | . | 3
O=C(NCc1cccc(C(F)(F)F)c1)c1cc(Cl)ccc1Cl | 4 | -16 | 10 | 18 | -23 | 0
O=C(NC1CCCCC1)C(c1ccccc1)N(Cc1cccnc1)C(=O)c1csnn1 (stereo unspecified) | 1 | -21 | 5 | 1 | -31 | -2
Cc1ccc2nc3c(cc(C(=O)NCC4CCCO4)n3C)c(=O)n2c1 (stereo unspecified) | 3 | . | . | . | . | .
O=c1c(-c2nnc(SCc3ccc(Cl)cc3Cl)o2)cccn1Cc1ccccc1 | -5 | 43* | 52* | 10 | 49* | 6
CCCCCc1nc2sc3c(c2c(=O)n1NC(=O)c1ccc([N+](=O)[O-])cc1)CC(C)(C)OC3 | -13 | 0 | 53* | 25 | -30 | 7
Cc1cc(C)n(CCC(=O)N/N=C/c2c(O)ccc3ccccc23)n1 | -10 | -31 | 26 | -21 | -38 | 14
